The chains are these.
B1: Osa-1-4 twister ribozyme (parent)
chain: CCGCCUAACACUGCCAAUGCCGGUCCCAAGCCCGGAUAAAAGUGGAGGGGGCGG

This data set covers variants of B1. Put plainly: self-cleavage, relative activity (ratio to wild type); higher = more cleavage; co-transcriptional. Put shortly: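 A DNA template encoding a 54-nucleotide twister ribozyme from Oryza sativa was made so that each of the 48 positions downstream of the cleavage site carried 97 % wild-type base and 1 % of each other base. Transcription in vitro ran for 2 h at 37 °C, during which the ribozyme could cleave itself. Reverse transcription used a template-switching oligonucleotide, and the products were PCR-amplified and deep-sequenced. Each read was scored as cleaved or uncleaved by whether upstream sequence was present, and relative activity is the fraction cleaved normalised to wild type.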
For the variant CCGCCUAACACUUCCAAUGCCGGUCCCAAGCCCGGAUAAAAGUGGAAGGGGCGG [G13U G47A], the self-cleavage is 0.02.

As to CCGCCUAACACUUCCAAUGCCGGUCCCAAGCCCGGAUAAAAGUGGACGGGGCGG [G13U G47C], the self-cleavage stood at 0.01.

Consider CCGCCUAACACUUCCAAUGCCGGUCCCAAGCCCGGAUAAAAGUGGAUGGGGCGG [G13U G47U], for which the self-cleavage is 0.02.

Consider CCGCCUAACACUUCCAAUGCCGGCCCCAAGCCCGGAUAAAAGUGGAGGGGGCGG [G13U U24C], for which the self-cleavage came out at 0.03.

For the variant CCGCCUAACACUUCCAAUGCCGGGCCCAAGCCCGGAUAAAAGUGGAGGGGGCGG [G13U U24G], the self-cleavage was found to be 0.02.

Take CCGCCUAACACUUCCAAUGCCGGACCCAAGCCCGGAUAAAAGUGGAGGGGGCGG [G13U U24A]: the self-cleavage stood at 0.01.

Regarding CCGCCUAACACUUCCAAUGCCGGUCCCAAGCCCGGAUAAAAGUGGAGGGUGCGG [G13U G50U], the self-cleavage was 0.03.

Turning to CCGCCUAACACUUCCAAUGCCGGUCCCAAGCCCGGAUAAAAGUGGAGGGAGCGG [G13U G50A], the self-cleavage was found to be 0.03.

As to CCGCCUAACACUUCCAAUGCCGGUCCCAAGCCCGGAUAAAAGUGGAGGGCGCGG [G13U G50C], the self-cleavage amounted to 0.02.

Regarding CCGCCUAACACUUCCAAUGCCGGUCCCAAGCCCGGAUAAAAGGGGAGGGGGCGG [G13U U43G], the self-cleavage was determined as 0.04.

As to CCGCCUAACACUUCCAAUGCCGGUCCCAAGCCCGGAUAAAAGCGGAGGGGGCGG [G13U U43C], the self-cleavage was determined as 0.03.

As for CCGCCUAACACUUCCAAUGCCGGUCCCAAGCCCGGAUAAAAGAGGAGGGGGCGG [G13U U43A], the self-cleavage was determined as 0.02.

Turning to CCGCCUAACACUGACAAUGACGGUCCCAAGCCCGGAUAAAAGUGGAGGGGGCGG [C14A C20A], the self-cleavage worked out at 0.12.

For the variant CCGCCUAACACUGACAAUGGCGGUCCCAAGCCCGGAUAAAAGUGGAGGGGGCGG [C14A C20G], the self-cleavage is 0.03.

Turning to CCGCCUAACACUGACAAUGUCGGUCCCAAGCCCGGAUAAAAGUGGAGGGGGCGG [C14A C20U], the self-cleavage amounted to 0.16.

With CCGCCUAACACUUCCAAUGCCGGUCCCAAGCCCGGAUAAAAGUGGAGGUGGCGG [G13U G49U], the self-cleavage is 0.01.

With CCGCCUAACACUUCCAAUGCCGGUCCCAAGCCCGGAUAAAAGUGGAGGCGGCGG [G13U G49C], the self-cleavage amounted to 0.01.

CCGCCUAACACUUCCAAUGCCGGUCCCAAGCCCGGAUAAAAGUGGAGGAGGCGG [G13U G49A]: the self-cleavage came to 0.01.

Take CCGCCUAACACUUCCAAUGCCGGUCCCAAGCCCGGAUAAAAGUGUAGGGGGCGG [G13U G45U]: the self-cleavage was 0.02.

Turning to CCGCCUAACACUUCCAAUGCCGGUCCCAAGCCCGGAUAAAAGUGAAGGGGGCGG [G13U G45A], the self-cleavage was found to be 0.02.

Turning to CCGCCUAACACUUCCAAUGCCGGUCCCAAGCCCGGAUAAAAGUGCAGGGGGCGG [G13U G45C], the self-cleavage came to 0.01.

Consider CCGCCUAACACUGACAAUGCCGGUCCCAAGCCCGGAUAAAAGUGGAGGGGGCGG [C14A], for which the self-cleavage was determined as 0.13.

With CCGCCUAACACUUCCAAUGCCGGUCCCAAGCCCGGAAAAAAGUGGAGGGGGCGG [G13U U37A], the self-cleavage worked out at 0.02.

As to CCGCCUAACACUUCCAAUGCCGGUCCCAAGCCCGGAGAAAAGUGGAGGGGGCGG [G13U U37G], the self-cleavage turned out to be 0.04.

In the case of CCGCCUAACACUUCCAAUGCCGGUCCCAAGCCCGGACAAAAGUGGAGGGGGCGG [G13U U37C], the self-cleavage stood at 0.03.

Turning to CCGCCUAACACCUCCAAUGCCGGUCCCAAGCCCGGAUAAAAGUGGAGGGGGCGG [G13U U12C], the self-cleavage is 0.05.

CCGCCUAACACGUCCAAUGCCGGUCCCAAGCCCGGAUAAAAGUGGAGGGGGCGG [G13U U12G]: the self-cleavage came to 0.14.

Turning to CCGCCUAACACAUCCAAUGCCGGUCCCAAGCCCGGAUAAAAGUGGAGGGGGCGG [G13U U12A], the self-cleavage was 0.02.

With CCGCCUAACACUUCCAAUGCCGGUCCCAAGCCCGGAUAAAAGUGGAGCGGGCGG [G13U G48C], the self-cleavage amounted to 0.01.

On to CCGCCUAACACUUCCAAUGCCGGUCCCAAGCCCGGAUAAAAGUGGAGUGGGCGG [G13U G48U], for which the self-cleavage was 0.01.

Regarding CCGCCUAACACUUCCAAUGCCGGUCCCAAGCCCGGAUAAAAGUGGAGAGGGCGG [G13U G48A], the self-cleavage amounted to 0.01.

As to CCGCCUAACACUUCCAAUGCCGGUCCCAAGCCCGGAUAAAAGUGGAGGGGACGG [G13U G51A], the self-cleavage stood at 0.02.

As for CCGCCUAACACUUCCAAUGCCGGUCCCAAGCCCGGAUAAAAGUGGAGGGGUCGG [G13U G51U], the self-cleavage was found to be 0.02.

On to CCGCCUAACACUUCCAAUGCCGGUCCCAAGCCCGGAUAAAAGUGGAGGGGCCGG [G13U G51C], for which the self-cleavage was 0.01.

As to CCGCCUAACACUUCCAAUGCCGGUCCCAAGCCCGGAUAAAAGUGGAGGGGGCGC [G13U G54C], the self-cleavage stood at 0.02.

As for CCGCCUAACACUUCCAAUGCCGGUCCCAAGCCCGGAUAAAAGUGGAGGGGGCGU [G13U G54U], the self-cleavage was determined as 0.04.

CCGCCUAACACUUCCAAUGCCGGUCCCAAGCCCGGAUAAAAGUGGAGGGGGCGA [G13U G54A]: the self-cleavage was 0.03.

For CCGCCUAAUACUGACAAUGCCGGUCCCAAGCCCGGAUAAAAGUGGAGGGGGCGG [C14A C9U], the self-cleavage came out at 0.06.

Take CCGCCUAAGACUGACAAUGCCGGUCCCAAGCCCGGAUAAAAGUGGAGGGGGCGG [C14A C9G]: the self-cleavage was 0.06.

In the case of CCGCCUAAAACUGACAAUGCCGGUCCCAAGCCCGGAUAAAAGUGGAGGGGGCGG [C14A C9A], the self-cleavage came out at 0.03.

As for CCGCCUAACACUGAUAAUGCCGGUCCCAAGCCCGGAUAAAAGUGGAGGGGGCGG [C14A C15U], the self-cleavage came out at 0.05.

In the case of CCGCCUAACACUGAAAAUGCCGGUCCCAAGCCCGGAUAAAAGUGGAGGGGGCGG [C14A C15A], the self-cleavage stood at 0.07.

As to CCGCCUAACACUGAGAAUGCCGGUCCCAAGCCCGGAUAAAAGUGGAGGGGGCGG [C14A C15G], the self-cleavage came out at 0.05.

Consider CCGCCUAACACUUCCAACGCCGGUCCCAAGCCCGGAUAAAAGUGGAGGGGGCGG [G13U U18C], for which the self-cleavage was 0.03.

With CCGCCUAACACUUCCAAAGCCGGUCCCAAGCCCGGAUAAAAGUGGAGGGGGCGG [G13U U18A], the self-cleavage stood at 0.03.

CCGCCUAACACUUCCAAGGCCGGUCCCAAGCCCGGAUAAAAGUGGAGGGGGCGG [G13U U18G]: the self-cleavage was determined as 0.05.

As to CCGCCUAACACUUCCAAUGCCGGUCCCAAGCCCGGAUAAAAGUGGAGGGGGCUG [G13U G53U], the self-cleavage stood at 0.02.

On to CCGCCUAACACUUCCAAUGCCGGUCCCAAGCCCGGAUAAAAGUGGAGGGGGCAG [G13U G53A], for which the self-cleavage amounted to 0.03.

With CCGCCUAACACUUCCAAUGCCGGUCCCAAGCCCGGAUAAAAGUGGAGGGGGCCG [G13U G53C], the self-cleavage turned out to be 0.01.

Values taken from the RNAGym collection of RNA variant scans (doi:10.1002/anie.201605470).
